From the RNAGym collection of RNA variant scans (doi:10.1126/science.aae0568)
This sample holds only a part of the variants without activity.

B1: tRNA (parent)
chain: GUUCCGUUGGCGUAAUGGUAACGCGUCUCCCUCCUAAGGAGAAGACUGCGGGUUCGAGUCCCGUACGGAACG

Variants of: B1
Assay: yeast fitness relative to wild type (ratio to wild type); higher = fitter; tRNA-Arg(CCU), competitive growth, 37 C, YPD
Method in brief: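 Genotype frequency changes were the basis for Darwinian fitness relative to wild type. The frequencies came from 100-nucleotide paired-end sequencing of gene amplicons from the start population and each end population of pooled yeast strains with tRNA-Arg(CCU) gene variants at the native locus. Competition ran in YPD at 37°C for 24 hours in six replicates, genotypes needed ≥ 100 starting reads, and estimates < 0.5 were set to 0.5.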

Row | Variant | yeast fitness
1 | C4G U16A A36C A57C C61A U64C | ≤ 0.5
2 | C4G U16A A36C U54G C60U A70G | ≤ 0.5
3 | C4G U16A A43C | ≤ 0.5
4 | C4G U16A U35A C61G | 0.882
5 | C4G U16C | 0.806
6 | C4G U16C C31U A70U | ≤ 0.5
7 | C4G U16C G44A G48A G50C C66G | ≤ 0.5
8 | C4G U16G C30U C34A U53G A70C | ≤ 0.5
9 | C4G U16G G48A A57G A69U | ≤ 0.5
10 | C4G U19A A21G G52C C55G | ≤ 0.5
11 | C4G U19A C27A | 0.741
12 | C4G U19C C62U G63A | 0.545
13 | C4G U19G A69U | ≤ 0.5
14 | C4G U26A | 0.796
15 | C4G U26A C30U G48A U54A C55G A65U | ≤ 0.5
16 | C4G U26A C49U | ≤ 0.5
17 | C4G U26C | 0.993
18 | C4G U26C A40U C49U | ≤ 0.5
19 | C4G U26G | 0.856
20 | C4G U28A C31G A57G C62U | 0.532
21 | C4G U28A G39A A65U G68A | ≤ 0.5
22 | C4G U28C C66U | 0.524
23 | C4G U32A | 0.864
24 | C4G U32A C34G G41C G68A | ≤ 0.5

Row | Variant | yeast fitness
25 | C4G U32C | 0.944
26 | C4G U32C A45U | 0.537
27 | C4G U32G C33U A37U A65G | ≤ 0.5
28 | C4G U35C C49U | 0.533
29 | C4G U35C C55A A69U | ≤ 0.5
30 | C4G U35C C55G | ≤ 0.5
31 | C4G U47C U59G | ≤ 0.5
32 | C4G U47G U59A C66A | ≤ 0.5
33 | C4G U53A A65C | ≤ 0.5
34 | C4G U53A G63C | ≤ 0.5
35 | C4G U53C | 0.776
36 | C4G U59C A69C | 0.778
37 | C4G U59G | 0.653
38 | C4G U64C G68C | 0.632
39 | C4U A14C C55U G58C | 0.595
40 | C4U A14C G39C | ≤ 0.5
41 | C4U A14C G44A U54A A70U | ≤ 0.5
42 | C4U A14G A15G C22U C46U A70U | ≤ 0.5
43 | C4U A14G A20C C34U C55U | ≤ 0.5
44 | C4U A14G A40U | 0.593
45 | C4U A14G A45C | 0.542
46 | C4U A14G A45C G63C | ≤ 0.5
47 | C4U A14G A70U | 0.787
48 | C4U A14G C29A | ≤ 0.5

Row | Variant | yeast fitness
49 | C4U A14G C34A | ≤ 0.5
50 | C4U A14G C46G | 0.659
51 | C4U A14G G48C | 0.659
52 | C4U A14U | 0.611
53 | C4U A14U A21C A45C A69U | ≤ 0.5
54 | C4U A14U A69U | 0.651
55 | C4U A14U C22U A40U G44C A57C | ≤ 0.5
56 | C4U A15C A43G G44A U47A C49G | ≤ 0.5
57 | C4U A15C A70U | 0.573
58 | C4U A15C C29G C30G A43C | ≤ 0.5
59 | C4U A15C C30G A69C A70G | ≤ 0.5
60 | C4U A15C C30G G52A A65C | ≤ 0.5
61 | C4U A15C C46U | 0.7
62 | C4U A15C G41A G63C | ≤ 0.5
63 | C4U A15C G51C A57G | ≤ 0.5
64 | C4U A15C G63A | ≤ 0.5
65 | C4U A15G | 0.997
66 | C4U A15G G23A C34G | ≤ 0.5
67 | C4U A15G G23C A37U | ≤ 0.5
68 | C4U A15G G23C A37U C49U A65U | 0.525
69 | C4U A15G G23C A37U C61A | ≤ 0.5
70 | C4U A15U | 0.89
71 | C4U A15U A20C G23A G50C | ≤ 0.5
72 | C4U A15U A42C A57U | ≤ 0.5

Row | Variant | yeast fitness
73 | C4U A15U A45G C62G | ≤ 0.5
74 | C4U A15U C66U | 0.649
75 | C4U A15U G68A | ≤ 0.5
76 | C4U A15U U16A G23C G25A A57U A69U | ≤ 0.5
77 | C4U A15U U28C | 0.55
78 | C4U A15U U28C A57G | ≤ 0.5
79 | C4U A20C C30A C55A G67A | 0.53
80 | C4U A20C C34G A36G A65U | ≤ 0.5
81 | C4U A20C C46U A70G | ≤ 0.5
82 | C4U A20C U26G | 0.552
83 | C4U A20G | 0.979
84 | C4U A20G A45U C61A C62U | 0.546
85 | C4U A20G A69C | 0.817
86 | C4U A20G C30A | 0.81
87 | C4U A20G U28C C31U G50C C55U C60G G63A C66U | 0.508
88 | C4U A20G U32G A43C A45U | ≤ 0.5
89 | C4U A20U | 0.988
90 | C4U A20U A40U G67C | ≤ 0.5
91 | C4U A20U C27G C30G U32C A43G A65C G68C | ≤ 0.5
92 | C4U A20U C29U | ≤ 0.5
93 | C4U A20U C46A | 1.02
94 | C4U A20U C61G | ≤ 0.5
95 | C4U A20U U28C C61G | ≤ 0.5
96 | C4U A20U U35A G38A | ≤ 0.5

Row | Variant | yeast fitness
97 | C4U A20U U47G G58A C62A | ≤ 0.5
98 | C4U A20U U53C G67C | ≤ 0.5
99 | C4U A21C A57U | ≤ 0.5
100 | C4U A21C C27G A43C G48A C66A | ≤ 0.5
101 | C4U A21C C30A C31G U32C G41C C55U | ≤ 0.5
102 | C4U A21C G25A C30A C31G U32C G41C | ≤ 0.5
103 | C4U A21C G44A | ≤ 0.5
104 | C4U A21C G67U | ≤ 0.5
105 | C4U A21G | 1.1
106 | C4U A21G C22A C46A | 0.563
107 | C4U A21G C29G C31U G41A G50C A70C | 0.599
108 | C4U A21G C46A G68C | 0.544
109 | C4U A21G C46A U64C | 0.676
110 | C4U A21G U28G C60A | ≤ 0.5
111 | C4U A21G U32A A40C C46A | 0.769
112 | C4U A21U A42G G50C C66U A70U | ≤ 0.5
113 | C4U A21U C24U C27A A37C A40U G67C | ≤ 0.5
114 | C4U A21U C55U | ≤ 0.5
115 | C4U A21U U26G G58A | 0.522
116 | C4U A36C | 0.542
117 | C4U A36C G63A | 0.536
118 | C4U A36G A40C G44C | 0.596
119 | C4U A36G G44C G63A | 0.572
120 | C4U A37C | 0.884

Row | Variant | yeast fitness
121 | C4U A37C G38A | 0.613
122 | C4U A37C G50C A57G | ≤ 0.5
123 | C4U A37G G39C | ≤ 0.5
124 | C4U A37G G39C A65G | ≤ 0.5
125 | C4U A37G G41C C55G | 0.537
126 | C4U A37U C66A | 0.542
127 | C4U A37U G52A | ≤ 0.5
128 | C4U A40G A65U | 0.596
129 | C4U A40G U53G A57C C60G A65U | 0.583
130 | C4U A40G U64C | 0.952
131 | C4U A40U A42U C46U | ≤ 0.5
132 | C4U A40U G68C | 0.68
133 | C4U A40U U47C | 0.643
134 | C4U A42C | 0.912
135 | C4U A42C C55U | ≤ 0.5
136 | C4U A42C G58A | 0.567
137 | C4U A42G | 0.868
138 | C4U A42G C49U | 0.704
139 | C4U A42G C66A | ≤ 0.5
140 | C4U A42U C61G | 0.593
141 | C4U A42U G67C | 0.676
142 | C4U A43C | 1.01
143 | C4U A43C A65U | 0.75
144 | C4U A43G C49U G68A | ≤ 0.5

Row | Variant | yeast fitness
145 | C4U A43U | 0.963
146 | C4U A45C A69U | 0.822
147 | C4U A45C C60G | 0.671
148 | C4U A45C C61U | 0.738
149 | C4U A45G U53G | ≤ 0.5
150 | C4U A45U C66G | 0.598
151 | C4U A57C | 0.709
152 | C4U A57G | 0.872
153 | C4U A57G G58C | 0.736
154 | C4U A57U A70U | 0.578
155 | C4U A69G | 0.901
156 | C4U A70G | 0.941
157 | C4U C5A | 0.796
158 | C4U C5A A15U C34U U54C C62U | ≤ 0.5
159 | C4U C5A A40C G68C | ≤ 0.5
160 | C4U C5A C61U | 0.719
161 | C4U C5A G68C | 0.551
162 | C4U C5A U59C C60G | ≤ 0.5
163 | C4U C5G A15C A42C | ≤ 0.5
164 | C4U C5G A45G | 0.634
165 | C4U C5G C29G C31G A37C G63A | 0.542
166 | C4U C5G C29U G63A A65G | 0.535
167 | C4U C5G C29U U32A C33U | ≤ 0.5
